Screens: PubChem, several laboratories
The sample as a whole holds a higher share of hits than the screen did.
NALP3 yeast inh = NALP3 inhibition in yeast; AID 2825; Yeast reconstituted NLRP3/ASC/caspase-1, beta-gal luminescence, 24 h; inhibition, % at 10 µM; hit rate 0.39% among 330,000;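 active = inhibition of 50% or more; inactive = inhibition below 50%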
Calb FLC = affects C. albicans growth with fluconazole. C. albicans CaCi-2 + fluconazole, Alamar Blue growth, 48 h. growth inhibition, % (concentration not given with the values). hit rate 0.57% among 300,000. AID 1979;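 active = growth inhibition above about 58% in most replicates, limit read from the data, passing the limit was not always enough; inconclusive = exactly half the replicates above a set limit; inactive = most replicates below a set limit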;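 note: all wells also contain fluconazole at 8 µg/ml as a sub-toxic cotreatment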
T cruzi inh = T. cruzi replication inhibition; AID 1885; hit rate 1.4% among 300,000; inhibition, % (no concentration beside the values); T. cruzi beta-gal in NIH3T3, luminescence, 90 h;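 active = mean inhibition across valid replicates above about 55%, limit read from the data; inconclusive = mean below that limit but half or more replicates reach it; inactive = mean below it, under half of replicates reach it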;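 note: signal also drops with host cell toxicity which is not excluded here; higher percent means less beta-gal luminescence so fewer parasites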
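System – NIH/3T3 host cells with β-galactosidase reporter T. cruzi · Doses – single 50 nL compound addition per well in DMSO · Reagent – 5000 T. cruzi trypomastigotes/well · Medium – Low-serum DMEM with 2% FBS · Timing – ≥90 h infection period, 3 h prior cell attachment · Evaluation – parasite load inhibition, % · Technique – GalScreen luminescence, 60 min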
PolyA inh = inhibitors of polyadenylation in S. cerevisiae; S. cerevisiae SKY197-pL101 polyadenylation reporter, beta-gal luminescence; efflux-impaired pdr1/pdr3 knockout yeast; score 100 = 6 SD above DMSO; activity score, % at 12 µM; hit rate 0.02% among 300,000; AID 1875;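 active = lowest replicate activity score at least 50, where 100 means six control SD above control mean; inconclusive = lowest score under 50 but half or more replicates reach 50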;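 note: yeast exposed to compound for 9 h at 30 °C; higher score means more reporter readthrough which indicates perturbed polyadenylation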
NALP1 inh = blocks the NALP1 inflammasome reconstituted in yeast; S. cerevisiae NALP1/ASC/caspase-1 growth, X-gal OD620, 72 h; inhibition, % at 10 µM; hit rate 0.61% among 280,000; in the data active = inhibition mostly above about 24%, no sharp cut-off; inactive = mostly below about 32%
L major viab = reduces viability of Leishmania major promastigotes. inhibition, % at 10 µM. hit rate 9% among 200,000. resazurin fluorescence viability. AID 1063; in the data active = inhibition above about 50%;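 note: promastigotes grown with compound for 44 hours at 28 °C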
A number is an active result; n = inactive; u = inconclusive; x = not tested or not shown.

SMILES	NALP3 yeast inh	Calb FLC	T cruzi inh	PolyA inh	NALP1 inh	L major viab
Cc1ccc(S(=O)(=O)NC(=O)Nc2ccc(OC(F)F)cc2)cc1	n	n	n	n	35.8	x
COc1ccccc1OCCCCCNCCO	n	n	n	n	n	n
CCNc1nc(NC(C)C)nc(N(C#N)CCOc2ccc(Cl)cc2Cl)n1	n	n	n	n	n	97
O=C(N1CCCCC1)N1CCN(S(=O)(=O)c2ccc(Cl)cc2)CC1	n	n	n	n	n	n
CCCCNC(=O)C1CCC(CNc2nc(=S)[nH]c3ccccc23)CC1 (stereo not given)	n	n	n	n	n	n
Cc1ccc(C(C)C)c(OCC(=O)Nn2c(=O)[nH]c3ccccc3c2=O)c1	n	n	n	n	n	59
C=CCc1ccccc1OCC(O)CN1CCN(C(=O)OCC)CC1 (stereo not given)	n	n	n	n	n	68
CCC(C)c1ccc(NC(=S)NCc2ccccc2OC)cc1 (stereo not given)	x	n	n	n	n	n
Cn1c(C(=O)OC(C(=O)NC2CCCCC2)c2ccncc2)cc2sccc21 (stereo not given)	n	n	58	n	n	n
O=C(NC1CCN(Cc2ccccc2)CC1)C1CCN(S(=O)(=O)c2ccc(Cl)cc2)CC1	n	n	n	n	n	x
CCC(=O)NC(c1ccc(N(C)C)cc1)c1c(O)ccc2ccccc12 (stereo not given)	n	n	n	n	n	100
Cc1ccccc1/C=N/NC(=O)Cn1cnc([N+](=O)[O-])n1	n	n	n	n	n	n
O=C(CNCC1(N2CCOCC2)CCCCC1)Nc1ccc(Cl)cc1	n	n	n	n	n	n
O=C(CCC(=O)c1cccs1)OCC(=O)c1ccccc1F	n	x	x	x	x	x
Cc1ccccc1C(=O)Nc1ccc(-c2nc3ccc(C(=O)c4ccccc4)cc3[nH]2)cc1	n	n	n	n	n	97.7
CC(C)(CNC(=O)c1cccs1)N1CCOCC1	n	x	x	x	x	x
COc1ccc(Nc2nnc(-c3ccc(C)cc3)c3ccccc23)cc1C(=O)N1CCCCC1	n	n	n	n	n	66
CCC(C)(C)NC(=O)c1ccc2c(c1)N(CC(=O)NC1CCCC1)C(=O)C(C)(C)O2	n	n	n	n	n	x
CCCN1CCC2(CC1)C(C#N)=C(N)Oc1c2sc2nc(C)cc(C)c12	n	n	n	n	n	52.0
CC(=O)N1CCC2(CC1)NC(=O)N(c1ccccc1)N2	n	n	n	n	n	n
CC(=O)C(Cc1ccccc1)NC(=O)CN1CCN(Cc2ccccc2)CC1 (stereo not given)	n	n	n	n	n	65
CC[C@H]1c2[nH]c3ccccc3c2C[C@@H]2C(=O)N(c3ccc(F)cc3)C(=O)N21	n	n	n	n	x	x
CCCCCCOc1ccc(/C(C)=N/NC2=NCCN2)cc1[N+](=O)[O-]	n	u	66	n	n	100
Cn1c(C(=O)N2CCOCC2)cc2c(=O)n3ccccc3nc21	n	n	n	n	n	x
CC(=O)N1CCc2cc(Br)cc(S(=O)(=O)NCCCN3CCCC(C)C3)c21 (stereo not given)	n	n	n	n	n	99.8
SMILES	NALP3 yeast inh	Calb FLC	T cruzi inh	PolyA inh	NALP1 inh	L major viab
CCN(CCNC(=O)CN(C)S(=O)(=O)c1cccc2nsnc12)c1ccccc1	n	n	n	n	n	94.8
O=C1C=C(Nc2ccccc2)c2ccccc2C1=O	n	n	n	n	n	100
O=C(c1cccc(Oc2ccc([N+](=O)[O-])cc2)c1)N1CCOCC1	n	n	n	n	n	x
O=C1CC(c2ccsc2)Sc2ccccc2N1 (stereo not given)	n	n	n	n	n	x
O=C(/C=C/c1ccc(Cl)cc1Cl)N(Cc1ccc(Cl)cc1)C1CCS(=O)(=O)C1 (stereo not given)	n	n	n	n	n	87.8
Clc1ccc(SCCCCN2CCOCC2)cc1	n	n	n	n	n	97
COc1ccc(-c2oc3ncnc(NCCCN4CCOCC4)c3c2-c2ccc(OC)cc2)cc1	n	n	n	n	n	75
O=C(CCNC(=O)c1ccc(Br)cc1)NCc1ccncc1	n	n	n	n	x	x
CC(C)N1CCN(Cc2ccc3c(c2)Cc2ccccc2-3)CC1CCO (stereo not given)	n	n	58	n	n	85
CCN(CC)S(=O)(=O)c1ccc2c(c1)nc(CCC(=O)OCC(=O)Nc1cc(OC)cc(OC)c1)n2C	n	n	n	n	n	63.7
CC(=O)Nc1ccc(Oc2ccc(-c3noc(C)n3)cc2)cc1	n	n	n	n	n	n
COc1ccccc1CN1C[C@@H]2C[C@@H](C3=Cc4cc(Cl)ccc4OC3)N3CCC[C@@]23C1=O	n	u	n	n	26	n
Cc1ccc(CSCC(=O)N(C)CC(=O)Nc2ccc(Cl)c(Cl)c2)cc1	n	n	n	n	x	x
CC(Cc1cccs1)NC(=S)Nc1ccc(Cl)c(Cl)c1 (stereo not given)	n	n	n	n	n	71
COc1ccc(Cl)cc1NC(=S)N1CC(C)OC(C)C1 (stereo not given)	n	n	n	n	n	x
Cc1cc(C)cc(OCc2ccc(C(=O)NN)o2)c1	n	n	n	n	n	x
O=C(O)c1ccccc1C(=O)c1ccc2c(c1)N(Cc1ccc(Cl)c(Cl)c1)C(=O)CO2	n	n	n	n	n	100
O=C(CSc1nc(Nc2ccccc2)nc(N2CCOCC2)n1)Nc1cccc([N+](=O)[O-])c1	n	n	n	n	n	x
COc1ccc(/C=C2\CCc3ccccc3C2=O)cc1Cn1cccn1	n	n	n	n	n	86
CCc1ccc(C2CC(=O)N3CN(c4ccccc4)CSC3=C2C#N)cc1 (stereo not given)	n	n	n	n	n	n
CCOC(=O)N1CCN(CC(O)COc2cc(C)ccc2C(C)C)CC1 (stereo not given)	n	n	n	n	n	n
Cc1ccccc1OCCC(=O)Nc1ccccc1C(=O)NC1CC1	n	n	n	n	x	x
CCOc1ccc(NC(=O)CN(C)C(=O)CC2OC(=O)c3ccccc32)cc1OCC (stereo not given)	n	n	n	n	x	x
COc1cccc(/C=C/C(=O)OCC(=O)N2CCCC2)c1OC	n	x	x	x	x	x
COc1ccccc1-n1cnnc1SCC(=O)c1c[nH]c2ccccc12	n	n	n	n	n	n
CCCNC(=O)c1ccc2c(=O)c(O)c(-c3cccc(Br)c3)[nH]c2c1	n	114	n	n	x	x
COc1ccc(NC(=O)Nc2ccc(O)c3ccccc23)cc1	n	n	n	n	x	x
CC(=O)NN1C(=O)/C(=C2/Sc3ccccc3N2C)SC1=S	n	n	n	n	n	x
COc1ccccc1/C=C1\SC(=S)N(CCC(=O)NC2=NCCS2)C1=O	n	n	n	n	n	51.6
O=C(Cn1cccc1)N1CCN(C(c2ccccc2)c2ccccc2)CC1	n	n	n	n	x	n
